Results: ChEMBL document CHEMBL3352380, “Development of benzo[d]oxazol-2(3H)-ones derivatives as novel inhibitors of Mycobacterium tuberculosis InhA” (Bioorg Med Chem, 2014)
In brackets after ≈: the same amount, converted by molar mass.

test system: Mycobacterium tuberculosis; test: Antimicrobial activity against extensively drug-resistant Mycobacterium tuberculosis XDR-TB after 28 days by two-fold agar dilution method; type: functional; details: 672 h
In short: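 Two-fold serial dilutions in Middlebrook 7H11 agar with OADC supplement, final 50 to 0.78 µg/mL. Inoculum from fresh 7H11/OADC slants, adjusted to 1 mg/mL wet weight in 0.05% Tween 80 saline and diluted 10^-2 (~10^7 cfu/mL), spotted onto drug-containing agar tubes. Incubated at 37 °C; MIC is the lowest concentration inhibiting growth, read at 28 days.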

SMILES	MIC
O=C(Cn1c(=O)oc2ccccc21)NCc1ccco1	11.5 µM (≈ 3.12 µg/mL)
O=C(Cn1c(=O)oc2ccccc21)NCc1cccs1	21.7 µM (≈ 6.25 µg/mL)
O=C(Cn1c(=O)oc2cc([N+](=O)[O-])ccc21)NCc1cccs1	18.8 µM (≈ 6.25 µg/mL)
O=C(Cn1c(=O)oc2cc(Cl)ccc21)Nc1ncc([N+](=O)[O-])s1	17.6 µM (≈ 6.25 µg/mL)
O=C(Cn1c(=O)oc2cc([N+](=O)[O-])ccc21)Nc1ncc([N+](=O)[O-])s1	17.1 µM (≈ 6.25 µg/mL)
O=C(Cn1c(=O)oc2ccccc21)Nc1nc2ccccc2s1	38.4 µM (≈ 12.5 µg/mL)
O=C(Cn1c(=O)oc2cc(Cl)ccc21)Nc1nc2ccccc2s1	34.7 µM (≈ 12.5 µg/mL)
O=C(Cn1c(=O)oc2cc([N+](=O)[O-])ccc21)Nc1nc2ccc([N+](=O)[O-])cc2s1	15 µM (≈ 6.25 µg/mL)
CC[C@@H](CO)NCCN[C@@H](CC)CO [ETHAMBUTOL]	24.5 µM (≈ 5 µg/mL)
NNC(=O)c1ccncc1 [ISONIAZID]	45.6 µM (≈ 6.25 µg/mL)
CO[C@H]1/C=C/O[C@@]2(C)Oc3c(C)c(O)c4c(O)c(c(/C=N/N5CCN(C)CC5)c(O)c4c3C2=O)NC(=O)/C(C)=C\C=C\[C@H](C)[C@H](O)[C@@H](C)[C@@H](O)[C@@H](C)[C@H](OC(C)=O)[C@@H]1C [RIFAMPIN]	30.4 µM (≈ 25 µg/mL)
